Assay [1] deals with HeLa. Nature of the assay: Compound (at a concentration of 100 uM) was evaluated for the effect on DNA synthesis by HeLa cells in culture and the percentage inhibition of [3H]- thymidine incorporation after 3h of addition was reported. It counts as functional. Particulars: Homo sapiens. The method, boiled down:
(§1)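 Exponentially growing HeLa S3 cells (7×10^5 cells/mL, suspension) exposed to compound at 100 μM in Me2SO, or Me2SO alone, at 37 °C. After 3 h, [methyl-3H]thymidine added to 1 μCi/mL. After 30 min, quenched with cold PBS, pelleted, alkali hydrolysed (1 M NaOH, 65 °C, 1 h), TCA/pyrophosphate precipitated and filtered. Alkali-stable acid-insoluble counts give % inhibition versus solvent control.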

The subject of assay [2] is HeLa. Nature of the assay: Compound was evaluated for the effect on DNA synthesis by HeLa cells in culture and the inhibition of [3H]- thymidine incorporation after 3h of addition. It counts as functional, cell-based. The note with it: Homo sapiens. The method in brief: (§2)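 IC50 for [methyl-3H]thymidine incorporation into DNA of exponentially growing HeLa S3 suspension cells (7×10^5 cells/mL). Compounds in Me2SO, or Me2SO control, incubated 3 h at 37 °C, then label added at 1 μCi/mL for 30 min. Alkali-stable, acid-precipitable counts measured after NaOH (65 °C, 1 h) and TCA/pyrophosphate filtration.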
A general note: Uptake of a labelled nucleoside into DNA is a usual measure of proliferation.

Assay [3] deals with HeLa. Put plainly: Compound was evaluated for the effect on DNA synthesis by HeLa cells in culture and the percentage inhibition of [3H]- thymidine incorporation after 3h of addition was reported at 100 uM. It counts as functional. The note with it: Homo sapiens. The method in brief: as §1
The subject of assay [4] is HeLa. Put plainly: Compound was evaluated for the effect on growth and macromolecule synthesis by HeLa cells and the cell growth inhibition. It counts as functional, cell-based. Particulars: Homo sapiens. The method in brief: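 HeLa S3 cells (ca. 2.5×10^4 cells/mL), exponentially growing in Joklik's modified medium with 3.5% calf and 3.5% fetal bovine serum, preincubated 3 h at 37 °C in spinner flasks. Compound in Me2SO or solvent added, and cells counted at t=0 and after 72 h. IC50 derived from % growth inhibition.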

The subject of assay [5] is HeLa. Put plainly: Percent inhibition against [3H]uridine incorporation into DNA of HeLa cell after 45 mins of treatment. It counts as functional, Homo sapiens. The method, boiled down:
(§3)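 Exponentially growing HeLa S3 cells (7×10^5 cells/mL) treated with compound in Me2SO (100 μM, or 10 μM where stated), or Me2SO alone, for 3 h at 37 °C. [5,6-3H]uridine then added to 1 μCi/mL for 45 min. DNA: counts remaining acid-precipitable after 1 M NaOH at 60 °C, 1 h. RNA: total TCA-precipitable counts minus the DNA counts.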

For assay [6], the system named is HeLa. Nature of the assay: Compound (at a concentration of 100 uM) was evaluated for the effect on growth and macromolecule synthesis by HeLa cells and the percentage inhibition of [3H]- leucine incorporation after 3h of addition. The note with it: Homo sapiens. It counts as functional.
Assay [7] deals with HeLa. Put plainly: Percent inhibition against [3H]uridine incorporation into RNA of HeLa cell after 45 mins of treatment. It counts as functional, Homo sapiens. The method, boiled down: as §3
Assay [8] concerns HeLa. Put plainly: Effect on DNA synthesis by HeLa cells was determined by the percentage inhibition of [3H]- thymidine incorporation after 3h at 100 uM. It is filed as functional. Particulars: Homo sapiens. The method in brief:
as §1

Assay [9] relates to HeLa. Nature of the assay: Effect on DNA synthesis by HeLa cells was determined by the percentage inhibition of [3H]- thymidine incorporation after 3h. It counts as functional, cell-based. The note with it: Homo sapiens.
For assay [10], the system named is HeLa. Put plainly: Effect on DNA synthesis by HeLa cells was determined by the inhibition of [3H]- thymidine incorporation after 3h of addition. It is filed as functional, cell-based. Particulars: Homo sapiens. The method in brief: as §2
The subject of assay [11] is HeLa. Nature of the assay: Percent inhibition against [3H]-Uridine incorporation into RNA of HeLa cell after 45 mins of treatment at 100 uM. It is filed as functional. Particulars: Homo sapiens. The method, boiled down:
as §3

Assay [12] has as its system HeLa. Nature of the assay: Percent inhibition against [3H]-Uridine incorporation into DNA of HeLa cell after 45 mins of treatment at 100 uM. The note with it: Homo sapiens. It is filed as functional. The method, boiled down: as §3
The subject of assay [13] is HeLa. Put plainly: Effect on growth and macromolecule synthesis by HeLa cells was determined as the percentage inhibition of [3H]- leucine incorporation after 3h of addition at 100 uM. It is filed as functional. The note with it: Homo sapiens.
Assay [14] has as its system HeLa. Put plainly: Percent inhibition against [3H]uridine incorporation into RNA of HeLa cell after 45 mins of treatment at 10 uM. It counts as functional. The note with it: Homo sapiens. The method in brief:
as §3

In assay [15] the test system is HeLa. Nature of the assay: Effect on DNA synthesis by HeLa cells was determined by the percentage inhibition of [3H]- thymidine incorporation after 3h at 200 uM. It is filed as functional, Homo sapiens. The method, boiled down:
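HeLa S3 cells in exponential suspension culture (7×10^5 cells/mL) treated at 200 μM in Me2SO, or Me2SO alone, at 37 °C. After 3 h, [methyl-3H]thymidine added to 1 μCi/mL for 30 min. Cells were then pelleted, NaOH hydrolysed at 65 °C, and TCA precipitated onto filters. Alkali-stable acid-precipitable radioactivity gives % inhibition against solvent control.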

Assay [16] deals with HeLa. Nature of the assay: Compound was evaluated for the effect on [3H]- Uridine incorporation by HeLa cells and percentage inhibition into DNA. It counts as functional, Homo sapiens. The method, boiled down:
(§4)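 HeLa S3 cells grown in suspension, exponential phase (7 × 10^5 cells/mL), given compound in Me2SO (Me2SO alone for controls) for 3 h at 37 °C, then [5,6-3H]uridine to 1 μCi/mL for 45 min. DNA: alkali-stable, TCA-precipitable counts after 1 M NaOH at 60 °C for 1 h. RNA: total acid-precipitable nucleic acid minus DNA counts. Percent inhibition relative to control.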

In assay [17] the test system is HeLa. Nature of the assay: Compound was evaluated for the effect on [3H]- Uridine incorporation by HeLa cells and percentage inhibition into RNA. It is filed as functional, Homo sapiens. The method in brief:
as §4

25 compounds from ChEMBL document CHEMBL1123655, “Synthesis, cell growth inhibition, and antitumor screening of 2-(p-n-butylanilino)purines and their nucleoside analogues” (J Med Chem, 1987) can be followed below.

As for `Oc1[nH]c(Nc2ccc3c(c2)CCC3)nc2ncnc1-2`, the inhibition (in general, the relative decrease from the control value, in per cent) at 100 µM in [1] turned out to be 79%. For the same compound, inhibition in [2] was half-maximal at 52 µM (IC50).

With `CCc1cc(Nc2nc(O)c3[nH]cnc3n2)ccc1C`, the inhibition at 100 µM in assay [1] amounted to 44%.

For the compound `CCCCc1ccc(Nc2nc(Cl)c3[nH]cnc3n2)cc1`, the IC50 (in general, the concentration needed to halve the response being measured) in [2] was determined as 35 µM. Moreover, at 100 µM the inhibition in assay [3] was 99%.

On to `CCCCc1ccc(Nc2nc(OC)c3[nH]cnc3n2)cc1`, for which, in [1], at 100 µM the inhibition was 80%. Also, in [2], the IC50 was 30 µM.

As to `CCCCc1ccc(Nc2nc(N)c3[nH]cnc3n2)cc1`, the values for the inhibition at 100 µM in assay [1] and in assay [6] were 92% and 47%, respectively. For the same compound, the IC50 in [4] stood at 40 µM; in assay [2] it was 23 µM. Besides, the results for the Inhibition in assay [5] and in assay [7] were 93% and 87%, respectively.

For `CCCCc1ccc(Nc2nc(S)c3[nH]cnc3n2)cc1`, the inhibition at 100 µM in assay [1] is 94%. The compound further came in with an IC50 in assay [2] of 40 µM.

With `CCCCc1ccc(Nc2nc(Cl)c3ncn(COCCO)c3n2)cc1`, the inhibition at 100 µM in assay [8] came out at 99%. This compound returned an IC50 in assay [9] of 9 µM.

In assay [8], `CCCCc1ccc(Nc2nc(O)c3ncn(COCCO)c3n2)cc1` registered an inhibition at 100 µM of 81%. Besides, in assay [9], 38 µM corresponded to half-maximal inhibition (IC50).

As to `CCCCc1ccc(Nc2nc(O)c3[nH]cnc3n2)cc1`, the IC50 in [4] came to 65 µM; in assay [2] it was 69 µM. In addition, the Inhibition in assay [5] and in [7] was 76% each time. The inhibition at 100 µM in [6] stood at 13%; in assay [3], 63%.

`CCCCc1ccc(Nc2nc(OC)c3ncn(COCCO)c3n2)cc1` showed an inhibition at 100 µM in assay [8] of 80%.

`CCCCc1ccc(Nc2nc(S)c3ncn(COCCO)c3n2)cc1` registered an inhibition at 100 µM in [8] of 87%.

Consider `CCCCc1ccc(Nc2nc3c(ncn3[C@@H]3C[C@@H](O)[C@H](CO)O3)c(=O)[nH]2)cc1`, for which the IC50 in [10] was 37 µM; in assay [4] it was 25 µM. The inhibition at 100 µM in [11] was determined as 91%; in assay [12], 91%; in assay [13] it was 7%; in assay [8] it was 86%.

In the case of `CCCCc1ccc(Nc2ncc3ncn([C@@H]4C[C@@H](O)[C@H](CO)O4)c3n2)cc1`, the IC50 was determined as 5 µM in assay [4] and 4.8 µM in [9]. Besides, the results for the inhibition at 100 µM in assay [13] and in assay [8] were 58% and 97%, respectively.

Turning to `CCCCc1ccc(Nc2nc(N)c3ncn([C@@H]4C[C@@H](O)[C@H](CO)O4)c3n2)cc1`, the values for the IC50 in assay [4] and in assay [9] were 1.4 µM and 1 µM, respectively. In assay [5], the Inhibition (usually how much of the control response was suppressed) is 81%. Also, the values for the inhibition at 100 µM in [13] and in assay [8] were 56% and 96%, respectively. The same compound showed an inhibition at 10 µM in assay [14] of 73%.

For `CCCCc1ccc(Nc2nc(Cl)c3ncn([C@@H]4C[C@@H](O)[C@H](CO)O4)c3n2)cc1`, the IC50 in assay [4] is 10.3 µM; in [9], 11 µM. Moreover, the inhibition at 100 µM in [13] was 87%; in [8], 97%.

Turning to `CCCCc1ccc(Nc2nc(S)c3ncn([C@@H]4C[C@@H](O)[C@H](CO)O4)c3n2)cc1`, 100 µM produced 63% inhibition in assay [8].

As to `CCCCc1ccc(Nc2nc(N)c3ncn(COCCO)c3n2)cc1`, the inhibition at 100 µM in [8] was found to be 97%. In assay [9], this compound returned an IC50 of 8.5 µM.

In assay [1], `CCCCc1ccc(Nc2nc3ncnc-3c[nH]2)cc1` displayed an inhibition at 100 µM of 78%. In assay [2], this compound came in with an IC50 of 47 µM.

As for `CCCCc1ccc(Nc2nc(SC)c3[nH]cnc3n2)cc1`, in assay [1], at 100 µM the inhibition was 72%. Besides, the midpoint of inhibition in assay [2], the IC50, lay at 32 µM.

`CCCCc1ccc(Nc2ncc3ncn(COCCO)c3n2)cc1` displayed an inhibition at 100 µM in assay [8] of 97%. In assay [9], half-maximal inhibition (IC50) was put at 4.8 µM.

As for `CCCCc1ccc(Nc2nc3c(ncn3[C@@H]3C[C@@H](O)[C@H](CO)O3)c(=O)[nH]2)cc1` (stereo in doubt; 11), in assay [15], the Inhibition is recorded as 53%.

Compound `CCCCc1ccc(Nc2nc3c(ncn3[C@@H]3C[C@@H](O)[C@H](CO)O3)c(=O)[nH]2)cc1` (stereo in doubt; 12) yielded an inhibition at 200 µM in assay [15] (Homo sapiens, HeLa, 3 h) of 46%.

In turn, `CCCCc1ccc(Nc2nc3c(ncn3[C@H]3O[C@@H](CO)[C@H](O)[C@@H]3O)c(=O)[nH]2)cc1` (stereo in doubt; 13) returned an Inhibition in [15] of 75%.

As to `CCCCc1ccc(Nc2nc3c(ncn3[C@H]3O[C@@H](CO)[C@H](O)[C@@H]3O)c(=O)[nH]2)cc1` (stereo in doubt; 14), in [15], the Inhibition came to 38%.

Regarding `C[C@@]1(CO)[C@H](O)CC[C@@]2(C)[C@H]1CC[C@H]1C[C@@H]3C[C@@]12CC[C@]3(O)CO` [APHIDICOLIN], the results for the Inhibition in [16] and in assay [17] were 84% and 0%, respectively.
